In ChEMBL document CHEMBL4229360, “Antimalarial agents against both sexual and asexual parasites stages: structure-activity relationships and biological studies of the Malaria Box compound 1-[5-(4-bromo-2-chlorophenyl)furan-2-yl]-N-[(piperidin-4-yl)methyl]methanamine (MMV019918) and analogues” (Eur J Med Chem, 2018):

Legend:
Plasmodium falciparum [1] = test: Antiplasmodial activity against chloroquine-resistant Plasmodium falciparum W2 after 72 hrs by lactate dehydrogenase assay; format: functional, organism-based; settings: W2, 72 h
Method in brief: (§1)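 Asynchronous blood-stage cultures at 1–1.5% parasitemia and 1% final hematocrit in human A+ RBCs, RPMI 1640 with 1% AlbuMax, hypoxanthine, HEPES and glutamine. Serial dilutions from DMSO stocks, final DMSO <1%. Incubated 72 h at 37 °C under 1% O₂/5% CO₂. IC50 is the mean of ≥3 experiments in duplicate.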

Plasmodium falciparum [2] = test: Gametocytocidal activity against Plasmodium falciparum NF54 HGL gametocytes assessed as inhibition of parasite viability after 72 hrs by ONE-Glo reagent based luminescence assay; format: functional, organism-based
Method in brief: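 NF54 gametocytes raised in 5% haematocrit RPMI1640/10% human serum, with 50 mM NAG on days 4–9. Mainly stage IV gametocytes isolated on day 11 by Percoll gradient and seeded at 5000 cells/well, final DMSO 0.1%. Incubated 72 h at 37 °C, 3% O2, 4% CO2; viability by ONE-Glo luminescence.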

Plasmodium falciparum [3] = test: Antiplasmodial activity against chloroquine-sensitive Plasmodium falciparum D10 after 72 hrs by lactate dehydrogenase assay; format: functional, organism-based; settings: D10, 72 h; method in brief: as §1
Plasmodium falciparum [4] = test: Antiplasmodial activity against asexual blood stage Plasmodium falciparum NF54 after 72 hrs by SYBR green-based fluorometric analysis; format: functional, organism-based; settings: NF54, 72 h
Method in brief: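 Asexual NF54 seeded at 0.83% parasitaemia, 1.5% haematocrit, in RPMI1640 with 10% human serum. Serial dilutions, final DMSO 0.1%. Incubated 72 h at 37 °C under 3% O2, 4% CO2, then read by SYBR Green fluorescence.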

[5] = Cytotoxicity against mouse NIH/3T3 cells after 24 hrs by neutral red uptake assay; format: cell-based, NIH3T3; settings: read-out: TC50
Method in brief: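 NIH3T3 cells exposed for 24 h; viability by neutral red uptake. Mean of three experiments, six replicates each.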

Plasmodium falciparum [6] = test: Gametocytocidal activity against Plasmodium falciparum 3D7 elo1-pfs16-CBG99 late-stage (4 to 5) gametocytes assessed as inhibition of parasite viability after 72 hrs by luciferase reporter assay; format: functional, organism-based; settings: 3D7 elo1-pfs16-CBG99, 72 h
Method in brief: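 Transgenic 3D7elo1-pfs16-CBG99 gametocytes express CBG99 luciferase from the pfs16 promoter. Stage IV–V gametocytes (Giemsa-checked) were exposed at day 8–10 after NAG addition to serial dilutions in complete medium for 72 h. Samples at 2% haematocrit were then mixed 1:1 with D-luciferin (1 mM, pH 5.5 citrate) for 10 min and luminescence was read. IC50 came from non-linear regression, mean of ≥3 experiments in duplicate.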

[7] = molecular target: T1, Phosphoethanolamine N-methyltransferase (Plasmodium falciparum) (UniProt Q8IDQ9); test: Inhibition of plasmodium falciparum phosphoethanolamine N-methyltransferase expressed in Escherichia coli assessed as remaining enzyme activity at 100 uM using phosphoethanolamine as substrate and [methyl-14C] SAM by radiochemical assay
T1 sequence (whole entry): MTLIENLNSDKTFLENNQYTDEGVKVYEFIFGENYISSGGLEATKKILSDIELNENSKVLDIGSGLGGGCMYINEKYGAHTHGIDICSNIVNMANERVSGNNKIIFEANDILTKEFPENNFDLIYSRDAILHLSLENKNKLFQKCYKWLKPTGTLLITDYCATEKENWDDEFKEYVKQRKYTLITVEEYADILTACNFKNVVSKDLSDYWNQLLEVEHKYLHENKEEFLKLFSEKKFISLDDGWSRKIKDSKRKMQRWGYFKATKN
Method in brief: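 Recombinant PfPMT purified from E. coli, 2 μg per 100 μL reaction. Buffer 0.1 M HEPES-KOH pH 8.0, 2 mM Na2EDTA, 10% glycerol, 5% DMSO, with 30 μM SAM (100 nCi [methyl-14C]SAM) and 55 μM phosphoethanolamine; radiochemical read-out.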

## Clc1cc(Br)ccc1-c1ccc(CNCC2CCNCC2)s1
Plasmodium falciparum [1]
  IC50: 2200 nM
Plasmodium falciparum [2]
  IC50: 20 nM
Plasmodium falciparum [3]
  IC50: 730 nM
Plasmodium falciparum [4]
  IC50: 280 nM
[5]
  CC50 at 24 h: < 5 µM
Plasmodium falciparum [6]
  IC50: 0.85 µM

## Clc1ccc(-c2nnc(CNCC3CCNCC3)o2)c(Br)c1
Plasmodium falciparum [1]
  IC50: 7900 nM
Plasmodium falciparum [3]
  IC50: > 13000 nM
Plasmodium falciparum [6]
  IC50: > 26 µM

## FC(F)(F)c1ccc(-c2cccc(CNCC3CCNCC3)n2)cc1
Plasmodium falciparum [1]
  IC50: 3400 nM
Plasmodium falciparum [3]
  IC50: 460 nM
Plasmodium falciparum [6]
  IC50: 4 µM

## C[N+](C)(CCCNCc1ccc(-c2ccc(Cl)cc2Br)o1)Cc1ccccc1
Plasmodium falciparum [1]
  IC50: 660 nM
Plasmodium falciparum [3]
  IC50: 550 nM
[7]
  Activity: 95.8%
Plasmodium falciparum [6]
  IC50: 4.8 µM

## Clc1ccc(-c2ccc(CNCC3CCNCC3)s2)c(Br)c1
Plasmodium falciparum [1]
  IC50: 1400 nM
Plasmodium falciparum [2]
  IC50: 28 nM
Plasmodium falciparum [3]
  IC50: 530 nM
Plasmodium falciparum [4]
  IC50: 420 nM
[5]
  CC50 at 24 h: < 5 µM
Plasmodium falciparum [6]
  IC50: 0.83 µM

## CN(C)c1ccc2nc3ccc(N(C)C)cc3[s+]c2c1 [METHYLENE BLUE ANHYDROUS]
Plasmodium falciparum [6]
  IC50: 0.03 µM

## Brc1ccc(-c2ccc(CNCC3CCNCC3)o2)cc1
Plasmodium falciparum [1]
  IC50: 8000 nM
Plasmodium falciparum [3]
  IC50: 1100 nM
Plasmodium falciparum [6]
  IC50: 4.4 µM

## CN(C)CCCNCc1ccc(-c2ccc(Br)cc2Cl)o1
Plasmodium falciparum [1]
  IC50: 1400 nM
Plasmodium falciparum [3]
  IC50: 1200 nM
[5]
  CC50 at 24 h: 5 µM
Plasmodium falciparum [6]
  IC50: 1.1 µM

## c1ccc(-c2ccc(CNCC3CCNCC3)o2)cc1
Plasmodium falciparum [1]
  IC50: 9100 nM
Plasmodium falciparum [3]
  IC50: 3500 nM
Plasmodium falciparum [6]
  IC50: 8.6 µM

## Clc1ccccc1-c1ccc(CNCC2CCNCC2)o1
Plasmodium falciparum [1]
  IC50: 4300 nM
Plasmodium falciparum [3]
  IC50: 2100 nM
Plasmodium falciparum [6]
  IC50: 5.9 µM

## Clc1ccc(-c2ccc(CNCC3CCNCC3)o2)c(Br)c1
Plasmodium falciparum [1]
  IC50: 1870 nM
Plasmodium falciparum [3]
  IC50: 510 nM
[5]
  CC50 at 24 h: < 5 µM
Plasmodium falciparum [6]
  IC50: 1.1 µM
